SF1 activator – activates the human nuclear receptor SF-1. CHO-K1 Gal4-SF-1 LBD luciferase reporter; % increase over DMSO SF-1-specific signal. activation, % at 10 µM. hit rate 1.9% among 65,000. AID 522. Q13285;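 active means activation above the mean activation of all tested compounds plus 3 SD, cut at about 50% in these data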
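Assay system: CHO-K1 cells co-transfected with Gal4 DBD–human SF-1 LBD, 5xGal4 luciferase reporter / Input: 4,000 cells per well / Incubation: 20 h compound exposure at 37 °C after 1 h cell settling / Detection: SteadyLite luciferase luminescence / Control set: DMSO negative control and −SF1 background wells / Replication: one test per compound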
M1 ag – agonists of M1 muscarinic receptor; CHO-M1 cells, Fluo-4 calcium fluorescence, agonist mode; hits give high values; B-score at 10 µM; hit rate 3% among 64,000; AID 626;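 active means fluorescence rise, raw or as B-score row- and column-corrected plate score, outside the 99.7% band of its plate's samples, either direction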
Htt clearance – mutant huntingtin protein clearance; HeLa Exon1htt(103Q)mCFP, aggregate imaging; zero = plate's median compound well; inhibition, % at 1.5 µM; hit rate 0.42% among 47,000; AID 853;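 active means inhibition of aggregate fluorescence above about 70%, also judged a hit by eye on the cell image, limit read from the data, passing the limit was not always enough; inconclusive means no rule stated for this call; inactive means not judged a hit on image review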;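 further: cells exposed to compound for three days before fixation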
M1 antagonist – blocks the rat M1 muscarinic receptor response to acetylcholine. CHO-M1 cells, Fluo-4 calcium, ACh EC80 antagonist mode; hits give low values. AID 628. B-score at 10 µM. P08482. hit rate 3.4% among 64,000;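 active means calcium fluorescence response, raw or row-and-column corrected B-score, differing from the plate sample mean either way at a set confidence level, mostly lower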
Target sequence (P08482 whole entry, looked up): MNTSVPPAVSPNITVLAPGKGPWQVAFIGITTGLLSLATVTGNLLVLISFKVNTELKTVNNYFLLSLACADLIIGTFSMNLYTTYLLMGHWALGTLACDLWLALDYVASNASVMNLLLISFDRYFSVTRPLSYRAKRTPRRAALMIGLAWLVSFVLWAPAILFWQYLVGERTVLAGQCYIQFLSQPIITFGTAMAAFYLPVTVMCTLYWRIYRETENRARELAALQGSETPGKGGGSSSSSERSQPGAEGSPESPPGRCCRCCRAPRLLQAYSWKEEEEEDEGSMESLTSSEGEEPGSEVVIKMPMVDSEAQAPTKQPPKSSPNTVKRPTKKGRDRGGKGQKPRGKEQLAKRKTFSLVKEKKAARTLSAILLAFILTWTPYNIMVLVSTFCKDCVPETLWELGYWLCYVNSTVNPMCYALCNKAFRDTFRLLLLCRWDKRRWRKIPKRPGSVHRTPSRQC
D1 allo mod – D1 dopamine receptor (human) allosteric modulation. P21728. HEK293 D1, CRE-luciferase, dopamine EC30 potentiation; actives deviate in either direction. B-score at 10 µM. hit rate 5.9% among 58,000. AID 641;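 active means luminescence count or its row- and column-corrected plate score outside the 99.7% band of the plate's sample wells, on either side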
RORA act – activators of human nuclear receptor RORA; P35398; CHO-K1 Gal4-RORA LBD luciferase reporter, luminescence; percent increase over mock-subtracted basal signal; activation, % at 10 µM; hit rate 1.5% among 65,000;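 active means activation above the mean of all tested compounds plus 3 SD, cut at about 49% in these data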
D1 PAM confirm – D1 receptor (human) allosteric modulation, confirmed | shares compounds with D1 allo mod | HEK293 D1 CRE-luciferase, dopamine EC30 potentiation; hits give high values | luminescence at 10 µM | hit rate 88% among 2,200;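 active means luminescence in either of two replicates above the same-plate mean plus 3 SD of the low-dose dopamine control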
D1 no dopamine – secondary test of D1 modulators: activity without dopamine | shares compounds with D1 allo mod | HEK293 D1 CRE-luciferase, luminescence, no dopamine; hits give high values | luminescence at 10 µM | hit rate 0.8% among 1,900 | AID 646; in the data active means luminescence above about 3900
Isoprot counter – alters isoproterenol CRE-luciferase response in HEK293 cells | shares compounds with D1 allo mod | HEK293 D1 CRE-luciferase, isoproterenol EC30 counter-screen | calls only at 10 µM | hit rate 63% among 2,200 | AID 647;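 active means luminescence in either replicate above plate mean of wells with a partly effective reference agonist dose plus 3 SD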;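 further: isoproterenol raises cAMP through native beta-adrenoceptor Gs so signal bypasses D1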
A number is an active result; n = inactive; u = inconclusive; x = no result shown; + = active, no number. Hits are enriched below; roughly 11% of the tested compounds scored in any of these assays.

SMILES	SF1 activator	M1 ag	Htt clearance	M1 antagonist	D1 allo mod	RORA act	D1 PAM confirm	D1 no dopamine	Isoprot counter
CCOc1ccc(CNC(=O)CCn2c(=O)oc3ccccc32)cc1	n	n	n	n	5.4	n	n	n	n
O=C(NCCN1CCN(c2ccccc2)CC1)C1CCN(S(=O)(=O)c2cccc3nonc23)CC1	n	n	n	n	n	n	x	x	x
Cc1cc(NC(=O)CN2CCN(c3ccccc3O)CC2)no1	n	n	n	n	x	n	x	x	x
O=c1[nH]c2ccc(Cl)cc2c(-c2ccccc2)c1N1CCN(c2ccccn2)CC1	n	n	x	n	n	n	x	x	x
Cc1cc(NC(=O)Nc2cc(C)nn2-c2ccccc2)n(-c2ccccc2)n1	n	n	x	n	n	n	x	x	x
COCCCNC(=O)C(C#N)c1nc2ccccc2nc1N1CCN(Cc2ccccc2)CC1 (configuration not stated)	n	n	x	n	x	n	x	x	x
O=C(NCc1ccc2c(c1)OCO2)c1cccc2c1C(=O)N(C1CCCCC1)C2	n	n	x	n	5.99	n	10552	n	+
CC(=O)OC1c2ccccc2C(=O)N1Cc1ccccc1 (configuration not stated)	x	x	n	x	x	x	x	x	x
COc1ccc(OCc2nnc3n2N=C(c2ccc(OC)cc2)CS3)cc1	n	n	x	n	9.7	n	13236	x	+
Cc1ccc(C(=O)N/C(=C\c2cn(-c3ccccc3)nc2-c2ccccc2)C(=O)N2CCOCC2)cc1	x	x	n	x	x	x	x	x	x
Cc1ccc(C(=O)Nc2ccon2)cc1S(=O)(=O)N1CCCC1	x	x	n	x	x	x	x	x	x
CCCN1C(=O)C(O)(C2CC(=O)CC(C)(C)O2)c2ccccc21 (configuration not stated)	n	n	x	n	n	n	x	x	x
C=CCNC(=O)c1ccccc1NC(=O)c1ccccc1	n	n	n	n	8.3	n	16308	n	n
CCOc1ccc(C2C(C#N)=C(N)SC(N)=C2C#N)cc1OC	n	64	x	n	6.1	n	10912	n	n
COc1ccc(CN2CCN(C(=O)c3cccs3)CC2)cc1Br	n	n	n	n	6.4	n	12896	x	+
CC1C=Cc2ccccc2N1C(=O)c1ccccc1 (configuration not stated)	n	n	n	n	4	n	9976	n	n
O=c1[nH]c(C2CCCN(S(=O)(=O)c3ccccc3)C2)nc2c1nnn2Cc1ccccc1F (configuration not stated)	n	n	x	n	6.79	n	12364	n	+
Cc1cccc(Nc2ncc3c(n2)CC(c2ccco2)CC3=O)c1 (configuration not stated)	n	n	n	n	n	n	x	x	x
Cc1cccc(N(C(=O)Nc2ccccc2)C2=NCC(C)S2)c1 (configuration not stated)	n	n	x	n	5.1	n	6412	x	+
COc1cccc(-c2nn3c(-c4cc(C)[nH]n4)nnc3s2)c1	n	n	n	n	3.4	n	6292	n	n
c1ccc(Cc2nnc3sc(-c4cccs4)nn23)cc1	n	n	n	n	11	n	20672	n	+
Cn1c(=O)c2c(nc(NCc3ccc4c(c3)OCO4)n2Cc2ccccc2F)n(C)c1=O	n	n	x	n	4.7	n	6940	n	+
c1cc2c(cc1C1CCCCC1)c1c3n2CCCNC3CCC1 (configuration not stated)	x	x	n	x	x	x	x	x	x
CCOC(=O)Cc1cc(=O)n2[nH]c(-c3ccc(Cl)cc3)cc2n1	x	x	n	x	x	x	x	x	x
Cc1cc2ccccc2c(=O)n1CC(=O)NCC(=O)N1CCN(c2ccccc2F)CC1	n	n	x	n	3.4	n	n	n	n
CCOC(=O)CNC(=O)CSc1nnc(-c2ccco2)n1Cc1ccco1	n	n	n	n	n	n	x	x	x
CCOC(=O)N1CCC(NS(=O)(=O)c2cc(Br)cnc2N)CC1	n	n	x	n	n	n	x	x	x
CCOC(=O)N1CCC(N2Cc3cccc(C(=O)NCc4ccccc4OC)c3C2=O)CC1	n	x	x	x	4.91	n	n	n	n
Cc1cc2c(c(=O)n1Cc1ccccn1)C(c1ccc3c(c1)OCO3)C(C#N)=C(N)O2 (configuration not stated)	n	n	x	n	n	n	x	x	x
COc1ccc2c(c1)C(=O)N(c1ccccc1OC)C(=O)C2(C)C	n	n	n	n	6.9	n	11528	n	n
